Assay: Toxicity liver stage against HepG2, at 10uM
Format: cell-based
Design: test concentration 10 uM, cell line HepG2-A16-CD81EGFP
Conditions: human, HepG2-A16-CD81EGFP cells; read-out: INHIBITION
Procedure, shortened: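 Uninfected HepG2-A16-CD81EGFP cells, 3 × 10^3 per well, 1536-well, plated on prespotted compound at 10 μM final, parasite-free screening media added to match infected plates; puromycin 10 μM positive, DMSO 0.5% negative; run in parallel with 48 h PbLuc assay at 37 °C, 5% CO2; viability by CellTiter-Glo luminescence, normalized to controls.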

| SMILES | cytotoxicity at 10 µM |
| --- | --- |
| NC(=O)c1ccc2c(c1)nc1n2CCN(Cc2ccccc2)C1 | -8.8% |
| COCc1nnc(C(=O)N2CCC(N3CCCCC3)CC2)o1 | 10.2% |
| Cc1ccc(C)c(C(=O)NC2CCC(N3C(=O)CCC3=O)CC2)c1 (stereo not given) | 3.38% |
| O=C(c1cc(C2CC2)on1)N1C[C@H]2CC[C@](O)(c3ccccc3F)[C@H]2C1 | 5.37% |
| COCc1noc(-c2ccc(N3CCC[C@H]3CO)nc2)n1 | -8.26% |
| Cc1cc(N(C)C)nc(C2(C)CCCN2CC(N)=O)n1 (stereo not given) | -2.8% |
| Cc1nn(C)c(N(C)C)c1CNCc1ccccc1Cn1cncn1 | 3.85% |
| CC(C)c1nc(CN2CCCC2CN2CCCC2)cs1 (stereo not given) | 6.72% |
| CN(C)C(=O)N1C[C@H](Oc2ccccn2)[C@H]2OCCC[C@H]21 | 6.07% |
| NC(=O)CCSCc1cc(Br)cc2cccnc12 | -7.68% |
| Fc1ccc(-c2nc(CNC3CCc4ncnn4C3)cs2)cc1 (stereo not given) | -4.92% |
| O=C(Nc1cccnc1-n1cc(Cl)cn1)C1CCCCC1 | -39% |
| COc1cc2c(cc1OC)S(=O)(=O)N(Cc1ccccc1)C2=O | 8.2% |
| Cc1nc(C)n(CC2CCCCN2Cc2nc(-c3ccco3)no2)n1 (stereo not given) | -10.6% |
| CN1CCN(C(=O)NCCNc2ncccn2)Cc2ccccc21 | -4.47% |
| CCNC(=O)[C@H]1CN(Cc2ccccc2)C[C@@H]1C(=O)c1ccccc1 | 3.08% |
| Cc1nnc(CN2CCN(C(C)c3nc(C4CC4)no3)CC2)o1 (stereo not given) | -10.3% |
| Cc1nc(CN2C[C@@H](NS(=O)(=O)N(C)C)[C@H](C(C)C)C2)cs1 | -6.04% |
| Cc1cc(NC(=O)Cc2ccccc2O)cnc1N1CCCCC1 | -0.134% |
| CN(C)c1nccc(N(C)C2CCOCC2)n1 | 3.13% |
| Cc1cccc(CN2C[C@@H]3CN(C(=O)c4cnoc4C)C[C@@H]3C2=O)n1 | 5.71% |
| CN(CC1CCCCC1)C(=O)c1ccc(-n2ncc(C#N)c2N)cc1 | 0.347% |
| O=C(c1ccccc1-c1ccccc1)N1C[C@@H]2CNC[C@]2(C(=O)O)C1 | -0.265% |

| SMILES | cytotoxicity at 10 µM |
| --- | --- |
| O=C1N(Cc2cccnc2)CCC12CCCN(c1ncc(F)cn1)C2 (stereo not given) | -1% |
| CCN(CC)c1ncccc1CNCc1cc2ccccc2s1 | 4.43% |
| COC(C)(C)CNC(=O)C1CCC(=O)N(C2CCCC2)C1 (stereo not given) | -6.52% |
| CCC12CN3CC(CC)(CN(C1)C3c1[nH]c(=O)[nH]c(=O)c1C)C2=O (stereo not given) | 12.5% |
| C[C@H]1C(=O)NC[C@H]2CN(Cc3ccccc3)C[C@H]21 | 1.47% |
| COc1cccc2c1CCCCN2C(=O)c1oc(C)nc1C | 3.3% |
| COc1ccc(CN2CCCC2)cc1Oc1cccc(C#N)n1 | 7.01% |
| CN(Cc1cnccn1)C(=O)c1ccnc(OC2CCC2)c1 | 0.0711% |
| Cc1ccccc1CC(=O)N1CCCn2cncc2C1 | -1.1% |
| COc1ncc(CN2CCC3(CCCN(CC4CCCCC4)C3)C2)cn1 (stereo not given) | -6.8% |
| CNC(=O)CCCNCc1c(C)nn(CC(C)C)c1N(C)C | -2.51% |
| Cc1ncncc1C(=O)N1CCCN(Cc2cnn(C(C)C)c2)CC1 | 0.814% |
| CSC(C)C(=O)N(C)CC(=O)Nc1ccc(Br)cn1 (stereo not given) | -7.18% |
| O=S(=O)(NC1CCN(CC(F)(F)F)C1)c1cc(F)cc(F)c1 (stereo not given) | -5.18% |
| CCCN1CCC(CC(=O)N2CCC(C(O)c3nccn3C)CC2)CC1 (stereo not given) | -1.13% |
| O=C(O)[C@]12CCCN(C3CCOC3)C[C@H]1CN(c1nncs1)C2 (stereo not given in full) | -106% |
| O=C(c1ccccc1F)N1CCC2(CC1)CC(N1CCCC1)CO2 (stereo not given) | -120% |
| Fc1ccc(CN2CCCC2Cn2cncn2)c2ncccc12 (stereo not given) | 11.7% |
| O=C1CCCN1Cc1ncn2c1CN(S(=O)(=O)c1cccs1)CCC2 | 4.76% |
| CN(Cc1ccco1)Cc1ccccc1CNC(=O)c1csnn1 | 7.88% |
| NC(=O)c1cc(NC(=O)N2CCCCCC2)ccc1F | 0.692% |
| Cc1noc(C(C)N2CCN(Cc3nnc(C4CC4)o3)CC2)n1 (stereo not given) | -11.8% |

From ChEMBL document CHEMBL4513216, “Probing the Open Global Health Chemical Diversity Library for Multistage-Active Starting Points for Next-Generation Antimalarials” (ACS Infect Dis, 2020)
